E-selectin induc: E-selectin induction in HUVECs, primary screen, imaging, HUVEC, immunofluorescence imaging, single point. P16581. normalized: neutral wells 0, TNF-alpha wells 100. activation, % at 7.58 µM. hit rate 0.37% among 260,000. AID 686992, 2013;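 active = mean E-selectin-positive cell signal at least 10% of the positive control, reached in at least 60% of replicates, without over 20% cell loss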
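Assay system: HUVEC, human umbilical vein endothelial cells / Amount: 3,000 HUVEC/well / Controls: TNF-alpha positive control, DMSO neutral control / Compound dosing: single concentration / Medium: EGM-2 over gelatin coat / Evaluation: percent E-selectin-positive cells / Signal: immunofluorescence imaging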
Starred values were filed as active, the others as inactive. Only a selection was taken, and hits are over-represented in it overall.

SMILES	E-selectin induc
C[C@H]1CN([C@@H](C)CO)C(=O)CCCn2nncc2CO[C@@H]1CN(C)Cc1ccc2c(c1)OCCN2C	0
c1ccc(CCN(Cc2ccccc2)Cc2nc(C3CC3)no2)cc1	0
C[C@H](CO)N1C[C@H](C)[C@@H](CN(C)S(=O)(=O)c2cn(C)cn2)Oc2ccc(NC(=O)Cc3ccccc3)cc2CC1=O	-2
CCCN1CCN(C(=O)c2ccc(CS(=O)c3ccc(Cl)cc3)o2)CC1 (configuration not stated)	49*
CCNC(=O)C[C@@H]1CC[C@H]2[C@@H](COc3ccc(NC(=O)Nc4cccc(OC)c4)cc3C(=O)N2C)O1	0
C[C@@H]1CN([C@H](C)CO)C(=O)c2cccc(NS(C)(=O)=O)c2O[C@@H]1CN(C)Cc1ccc(Oc2ccccc2)cc1	41*
C[C@H](CO)N1C[C@H](C)[C@@H](CN(C)S(=O)(=O)c2cn(C)cn2)Oc2ccc(NC(=O)Cn3cnnn3)cc2CC1=O	-9
Cc1ccc(S(=O)(=O)Nc2cccc3c2O[C@H](CN(C)C(=O)Nc2c(C)noc2C)[C@@H](C)CN([C@H](C)CO)C3=O)cc1	0
Cc1[nH]c(=O)c(C#N)cc1-c1ccncc1	58*
CCN1/C(=C/C=C/c2oc3ccc(-c4ccccc4)cc3[n+]2CC)Oc2ccc(-c3ccccc3)cc21	218*
CCN(CC)c1ccc(S(=O)(=O)N2CCOCC2)cc1NC(=O)CN1C(=O)NC2(CCCC2)C1=O	63*
CCOC(=O)C1CCCN(C(=O)c2cc(S(=O)(=O)N(C)C)ccc2N2CCCC2)C1 (configuration not stated)	428*
CCCNC(=O)C[C@H]1CC[C@H]2[C@H](COc3ccc(NC(=O)C4CCOCC4)cc3C(=O)N2C)O1	0
C[C@@H]1CN([C@@H](C)CO)C(=O)Cc2cc(NC(=O)Nc3ccc(F)cc3)ccc2O[C@H]1CN(C)Cc1ccncc1	-13
C[C@H](CO)N1C[C@H](C)[C@@H](CN(C)C(=O)Nc2ccc(F)cc2)Oc2ccc(NC(=O)c3ccncc3)cc2CC1=O	0
CNC[C@@H]1Oc2ccc(N(C)C)cc2C(=O)N([C@@H](C)CO)C[C@H]1C	-1
O=C(C[C@H]1CC[C@H]2[C@@H](COC[C@H](O)CN2Cc2ccc(Cl)cc2)O1)Nc1nccs1	0
CCCN(C)C[C@@H]1Oc2ncc(-c3ccc(F)cc3)cc2C(=O)N([C@H](C)CO)C[C@@H]1C	2
Cc1nc2ccc(NC(=O)NC(=O)c3c(Cl)cccc3Cl)cc2o1	64*
O=[N+]([O-])c1cc(S(=O)(=O)Nc2ccccc2)ccc1N1CCN(c2ccccc2)CC1	-1
C[C@@H]1CCCCO[C@@H](CN(C)S(C)(=O)=O)[C@@H](C)CN([C@@H](C)CO)C(=O)c2cc(NS(=O)(=O)c3ccc(F)cc3)ccc2O1	0
Cc1ccc(S(=O)(=O)Nc2cccc3c2O[C@H](CN(C)C(=O)Nc2ccc4c(c2)OCO4)[C@@H](C)CN([C@@H](C)CO)C3=O)cc1	0
C[C@@H]1CN([C@@H](C)CO)C(=O)c2cc(N(C)C)ccc2O[C@@H]1CN(C)S(=O)(=O)c1cn(C)cn1	-10
CCCCCCOc1ccc(C(CC(N)=O)C(=O)O)cc1 (configuration not stated)	80*
O=S(=O)(c1ccccc1F)N1C[C@H]2[C@@H](c3ccccc31)[C@@H](CO)N2Cc1ccc2c(c1)OCO2	0
SMILES	E-selectin induc
CCCC(=O)N1CC2(C1)CN(C(=O)Nc1cccc(F)c1)[C@H](CO)c1c2c2ccc(OC)cc2n1C	0
C[C@H]1CN([C@@H](C)CO)C(=O)c2cc(NS(=O)(=O)c3cn(C)cn3)ccc2O[C@H]1CN(C)Cc1ccncc1	-5
CO[C@H]1CN(C)C(=O)c2cc(NC(C)=O)ccc2OC[C@H](C)N(CC2CC2)C[C@@H]1C	0
CC(=O)c1cccc(N(C(=O)CNC(=O)c2ccco2)C(C(=O)NC2CCCC2)c2ccncc2)c1 (configuration not stated)	0
CO[C@@H]1CN(C)C(=O)c2ccc(NC(=O)C3CCOCC3)cc2OC[C@H](C)N(C(C)=O)C[C@H]1C	0
Cc1ccc(S(=O)(=O)N(C)C[C@H]2Oc3ccc(NC(=O)c4ccncc4)cc3C(=O)N([C@H](C)CO)C[C@@H]2C)cc1	3
COc1cccc(NC(=O)C[C@@H]2CC[C@@H]3[C@@H](COc4ccc(NC(=O)c5ccccc5F)cc4C(=O)N3C)O2)c1	0
C[C@@H]1CN([C@H](C)CO)C(=O)c2cc(NC(=O)c3ccncc3)ccc2O[C@H]1CN(C)S(=O)(=O)c1ccc(Cl)cc1	0
O=C(N/N=C/c1ccc2c(c1)OCO2)C(=O)Nc1ccccc1	15
Cc1noc(C)c1S(=O)(=O)Nc1ccc2c(c1)C(=O)N([C@H](C)CO)C[C@H](C)[C@@H](CN(C)Cc1ccc3c(c1)OCO3)O2	1
